Source: PubChem
DAGLB inh = blocks human DAGLB lipase activity. Q8NCG7. HEK293T DAGLB membrane lysate, EnzChek fluorogenic substrate. inhibition, % at 5.17 µM. 340,000 compounds, 0.059% hits. AID 504411; in the data active = inhibition above about 34%
Target sequence (Q8NCG7 whole entry, looked up): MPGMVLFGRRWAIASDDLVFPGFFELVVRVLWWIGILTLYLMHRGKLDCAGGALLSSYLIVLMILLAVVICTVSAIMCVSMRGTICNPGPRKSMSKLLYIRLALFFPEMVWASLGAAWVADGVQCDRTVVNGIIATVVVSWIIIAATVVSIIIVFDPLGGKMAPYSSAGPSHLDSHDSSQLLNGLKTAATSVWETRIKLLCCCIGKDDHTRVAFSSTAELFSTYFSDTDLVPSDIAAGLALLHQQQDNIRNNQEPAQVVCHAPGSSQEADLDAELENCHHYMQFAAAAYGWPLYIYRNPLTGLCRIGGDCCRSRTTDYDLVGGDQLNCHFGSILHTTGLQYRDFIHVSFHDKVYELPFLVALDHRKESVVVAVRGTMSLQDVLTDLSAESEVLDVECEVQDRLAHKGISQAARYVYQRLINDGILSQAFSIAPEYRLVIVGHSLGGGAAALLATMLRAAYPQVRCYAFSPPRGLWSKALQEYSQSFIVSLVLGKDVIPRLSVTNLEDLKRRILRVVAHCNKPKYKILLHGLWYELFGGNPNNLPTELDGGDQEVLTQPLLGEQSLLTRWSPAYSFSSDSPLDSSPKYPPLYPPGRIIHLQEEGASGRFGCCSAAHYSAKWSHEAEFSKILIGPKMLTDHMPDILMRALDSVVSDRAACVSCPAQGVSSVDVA
NRP1-CendR mod = NRP-1/CendR interaction modulation; 360,000 compounds, 0.85% hits; FAM-RPARPAR peptide binding to NRP-1, fluorescence polarization; inhibition, % at 25 µM; AID 602438;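 active = inhibition or corrected inhibition above about 18%, plus a signal ratio from 0.5 to 1.5, limit read from the data, passing the limit was not always enough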
MT1-MMP act inh = inhibitors of human MT1-MMP activation | HT1080 RFP-PRO-GFP cells, GFP/RFP ratio fluorescence, overnight; percent of plate control window, DMSO zero | 360,000 compounds, 0.061% hits | AID 651647 | P50281 | GFP/RFP ratio change, % at 20 µM;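 active = GFP/RFP ratio change of at least 30% with cell ATP level not reduced by more than half and red fluorescence within 50% of control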
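Assay system: HT1080 RFP-PRO-GFP cells | Dosing: 20 µM single dose, 1% DMSO | Incubation: Cells overnight before dosing, compound overnight, 37 °C, 5% CO2 | Evaluation: GFP/RFP fluorescence ratio | Control set: DMSO-only wells and HT1080 RFP-L50D-GFP cell wells as references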
SENP1 inh = SENP1 (human) catalytic domain inhibition; inhibition, % at 10 µM; Q9P0U3; recombinant SENP1 catalytic domain, CyPet-SUMO1-YPet FRET cleavage; 360,000 compounds, 0.21% hits;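 active = inhibition at least 30% at 10 µM, raw YFP signal under a set limit, fluorescence ratio 0.5 to 1.5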
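Material – human SENP1 catalytic domain · Input – SENP1 enzyme, 20 pM final · Compound dosing – single concentration of 10 µM compound, 0.5% DMSO final · Timing – enzyme reaction for 50 min at room temperature, dark · Measured by – FRET fluorescence in CFP and YFP emission channels · Control set – no-enzyme wells low, DMSO-plus-enzyme wells high control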
beta cell repl = MIN6 beta-cell proliferation induction | MIN6 cells proliferation, ATPlite luminescence, 48 h; cells starved in 0.2% serum; 100% = growth in 10% serum | proliferation, % at 10 µM | 330,000 compounds, 0.29% hits;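 active = compounds whose signal lies at least 3.5 SD above the mean of all wells on their plate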
Myeloid diff MLP = promotes myeloid progenitor differentiation; AID 624256; 360,000 compounds, 1% hits; ER-HoxA9 myeloid progenitors, lysozyme-GFP differentiation, flow cytometry; calls only at 10 µM;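 active = normalized GFP-positive differentiation at or above the plate's own cutoff, the solvent-only control mean plus 3 SD; inconclusive = no clear call, values can overlap the other calls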;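 also: cells exposed to compound for four days before flow analysis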
DAGLB inh conf = DAGLB (human) inhibition, confirmation screen | 190 compounds, 73% hits | inhibition, % at 5.17 µM | HEK293T DAGLB membrane lysate, EnzChek fluorogenic substrate | shares compounds with DAGLB inh;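 active = mean inhibition over triplicate wells above a set limit taken from the primary lipase screen, cut at about 34% in these data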
Large screens that a line does not name were inactive (follow-up assays come after a bar, where shown). In the library only some 2.4% were active in any assay of this set; here they are far more common.

Nc1ccc2ccccc2c1N=Nc1ccccc1	DAGLB inh 36.2 (no result: beta cell repl) | DAGLB inh conf 43.3
CC(=O)C1=CCC(c2ccc(Cl)cc2)N(S(=O)(=O)c2ccc(C)cc2)C1 (stereo unspecified)	none (no result: DAGLB inh, beta cell repl)
O=C(NC(C(=O)N/N=C/c1c2ccccc2cc2ccccc12)c1n[nH]c(=O)c2ccccc12)c1ccccc1 (stereo unspecified)	DAGLB inh 39.9, Myeloid diff MLP inconclusive | DAGLB inh conf 37.5
Cc1ccc(NC2=C(Cl)C(=O)OC2OC(=O)c2ccco2)cc1C (stereo unspecified)	DAGLB inh 38.8 | DAGLB inh conf 36.5
O=[N+]([O-])c1cc([N+](=O)[O-])c2oc(-c3ccccc3)c(Br)c2c1O	DAGLB inh 36.9 (no result: beta cell repl) | DAGLB inh conf 37.2
Cc1ccc(NC2=C(Cl)C(=O)OC2OC(=O)c2ccco2)c(C)c1 (stereo unspecified)	DAGLB inh 36.4 | DAGLB inh conf inactive
Cc1ccc(C(=O)N/C(=C/c2ccco2)C(=O)N2CCOCC2)cc1	none
CCOc1ccc2c(c1)-c1c(ssc1=S)C(C)(C)N2	DAGLB inh 38.6 | DAGLB inh conf 35.2
CSc1ccc(CNC(=O)C2(C)CCCN2CC(C)C)cc1 (stereo unspecified)	none (no result: DAGLB inh, beta cell repl)
CC1(C)CC(=O)C2=C(C1)c1c(ccc3ccccc13)NC2c1cc([N+](=O)[O-])cc([N+](=O)[O-])c1O (stereo unspecified)	DAGLB inh 42.2 | DAGLB inh conf 38.7
Cc1ccc(C)c(NC(=O)/C(C#N)=C/c2cn(CC(=O)NCc3ccco3)c3ccccc23)c1	DAGLB inh 46.1 | DAGLB inh conf 48.2
CCN1C(c2ccccc2)=C(c2ccccc2)S/C1=C/C=C1\SC(=S)N(C)C1=O	DAGLB inh 38.6, Myeloid diff MLP active (no result: beta cell repl) | DAGLB inh conf inactive
O=C1CC(=C(c2ccccc2)c2ccccc2)C(=O)N1CCCCN1CCN(c2cccc(Cl)c2)CC1	DAGLB inh 44.7 | DAGLB inh conf 53.1
Cc1ccc(C)c(NC2=C(Cl)C(=O)OC2OC(=O)c2ccco2)c1 (stereo unspecified)	DAGLB inh 40.0 | DAGLB inh conf inactive
COc1cc([N+](=O)[O-])cc(/C=C2/SC(=S)N(Cc3ccccc3)C2=O)c1O	DAGLB inh 40.3, SENP1 inh 78.9 (no result: beta cell repl, Myeloid diff MLP) | DAGLB inh conf 47.9
COc1cc2cncc(Cc3ccc(Cl)cc3)c2cc1OC	none
COc1ccc(-c2cc(C(F)F)n3ncc(C(=O)N4CCCCC4)c3n2)cc1	none
COc1ccc(NC(=O)COC(=O)CCCC2=NS(=O)(=O)c3ccccc3N2)cc1	Myeloid diff MLP inconclusive
CCn1ncc(C2=NOC(C(=O)NCC(C)C)C2)c1C (stereo unspecified)	none
COc1ccc([C@@H]2CC(=O)[C@@H]3CN(S(=O)(=O)c4ccc(C)cc4)[C@H](c4cccc(Cl)c4)C[C@@H]3N2S(=O)(=O)c2ccccc2)cc1	none (no result: DAGLB inh, beta cell repl)
O=C(Oc1cc(=O)oc2c1c(=O)n1c3c(cccc23)CC1)c1ccc(F)cc1	none (no result: DAGLB inh)
CCCCCNC(=O)C1C(=O)Nc2ccccc2C(=O)N1c1c(C)cccc1C (stereo unspecified)	none (no result: DAGLB inh, beta cell repl)
CN(CC(=O)Nc1ccc(F)c(F)c1F)C(=O)C1CSC2(C)CCC(=O)N12 (stereo unspecified)	none
c1ccc(N=NC2=NN(c3ccccc3)CS2)cc1	DAGLB inh 40.9 (no result: beta cell repl) | DAGLB inh conf 55.3
Cc1noc(C)c1S(=O)(=O)Nc1ccc2c(c1)C(=O)N([C@H](C)CO)C[C@H](C)[C@@H](CN(C)Cc1ccc(C(=O)O)cc1)O2	none
O=C(Nc1cccc(C(F)(F)F)c1)c1cccc(NS(=O)(=O)c2ccc(O)c(C(=O)O)c2)c1	DAGLB inh 40.8 | DAGLB inh conf inactive
O=C1CCC/C(=N\NC(=O)c2ccc(COc3cccc4cccnc34)cc2)C1	none
CCn1nc([N+](=O)[O-])c(C(C#N)c2nc3cc(C(F)(F)F)ccc3s2)c(Cl)c1=O (stereo unspecified)	DAGLB inh 60.1, NRP1-CendR mod 26.1, Myeloid diff MLP active | DAGLB inh conf 106.1
COC(=O)[C@@]12CCCCN1[C@H](c1ccc(-c3ccccc3)cc1)[C@@H]1C(=O)N(C)C(=O)[C@@H]12	none
